Experimental findings from ChEMBL document CHEMBL4304834, “3-Amino-chromanes and Tetrahydroquinolines as Selective 5-HT2B, 5-HT7, or σ1 Receptor Ligands” (ACS Med Chem Lett, 2019) are described below.

Format in all cases: cell-based
The target of assay [1] is T1, 5-hydroxytryptamine receptor 3A (Homo sapiens) (UniProt P46098).
T1 sequence (whole entry): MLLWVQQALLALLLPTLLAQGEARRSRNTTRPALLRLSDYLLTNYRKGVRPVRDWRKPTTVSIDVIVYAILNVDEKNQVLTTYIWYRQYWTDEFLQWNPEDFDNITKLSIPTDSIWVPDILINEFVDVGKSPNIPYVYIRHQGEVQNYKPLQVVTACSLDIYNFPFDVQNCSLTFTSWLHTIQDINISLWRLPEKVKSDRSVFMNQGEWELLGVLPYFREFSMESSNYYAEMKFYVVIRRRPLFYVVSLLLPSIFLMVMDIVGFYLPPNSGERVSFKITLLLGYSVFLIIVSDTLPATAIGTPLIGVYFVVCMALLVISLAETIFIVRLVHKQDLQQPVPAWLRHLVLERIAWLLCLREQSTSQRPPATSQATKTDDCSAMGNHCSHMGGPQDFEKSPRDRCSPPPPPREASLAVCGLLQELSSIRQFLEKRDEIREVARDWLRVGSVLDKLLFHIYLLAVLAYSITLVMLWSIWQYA
Nature of the assay: Displacement of [3H]-GR65630 from human recombinant 5-HT3 receptor expressed in HEKT cells at 10 uM after 90 mins by microbeta scintillation counting method relative to control. The method in brief:
(§1)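 Radioligand binding run by the NIMH Psychoactive Drug Screening Program. […] Otherwise Ki comes from sigmoidal curve fits of triplicate measurements in a single experiment, or is averaged over repeated experiments each run in triplicate.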

In assay [2] the target is 5-hydroxytryptamine receptor 2B (Homo sapiens, UniProt P41595). Nature of the assay: Displacement of [3H]-LSD from human recombinant 5-HT2B receptor stably expressed in HEK cells after 90 mins by microbeta scintillation counting method. As to conditions: read-out: pKi (converted). The method in brief: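 Run by NIMH Psychoactive Drug Screening Program. Otherwise, competition binding curves are generated and pKi is taken from a sigmoidal curve fit. Data are either triplicate measurements within one experiment, with the error from the fit, or the mean of repeated experiments, each run in triplicate.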

In assay [3] the target is Sigma intracellular receptor 2 (Homo sapiens, UniProt Q5BJF2). Put plainly: Displacement of […] from human recombinant sigma2 receptor expressed in HEKT cells at 10 uM after 90 mins by microbeta scintillation counting method relative to control. The method in brief: as §1
(Displacement assays read how much labelled ligand stays bound in the presence of the test substance.)

Assay [4] deals with T2, Muscarinic acetylcholine receptor M5 (Homo sapiens) (UniProt P08912).
T2 sequence (whole entry): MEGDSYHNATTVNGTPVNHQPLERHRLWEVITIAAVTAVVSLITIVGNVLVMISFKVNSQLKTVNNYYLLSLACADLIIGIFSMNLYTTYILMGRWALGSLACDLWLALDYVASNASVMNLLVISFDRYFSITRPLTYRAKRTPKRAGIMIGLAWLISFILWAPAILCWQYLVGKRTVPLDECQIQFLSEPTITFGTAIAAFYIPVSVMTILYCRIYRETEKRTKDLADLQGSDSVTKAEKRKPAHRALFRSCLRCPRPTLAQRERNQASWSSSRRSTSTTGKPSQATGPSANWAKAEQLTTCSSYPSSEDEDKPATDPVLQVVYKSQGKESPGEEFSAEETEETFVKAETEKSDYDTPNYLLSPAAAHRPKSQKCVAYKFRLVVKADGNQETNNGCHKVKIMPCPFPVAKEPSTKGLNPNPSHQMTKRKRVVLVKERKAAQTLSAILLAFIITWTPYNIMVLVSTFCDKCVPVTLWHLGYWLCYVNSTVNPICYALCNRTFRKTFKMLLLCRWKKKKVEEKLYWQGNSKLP
Put plainly: Displacement of [3H]-QNB/[3H]-NMS from human recombinant Muscarinic acetylcholine M5 receptor expressed in stable CHO cells at 10 uM after 90 mins by microbeta scintillation counting method relative to control.

In assay [5] the target is Sodium-dependent dopamine transporter (Homo sapiens, UniProt Q01959). Nature of the assay: Displacement of [3H]-Win35428 from human recombinant DAT receptor expressed in stable HEK cells after 90 mins by microbeta scintillation counting method. The procedure, abridged: (§2)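 Radioligand binding was run by the NIMH Psychoactive Drug Screening Program. Compounds were first screened at 10 μM. Those giving ≥50% binding were taken to full competition curves. Ki is reported as pKi from a sigmoidal curve fit of triplicate measurements in a single experiment; the error is the curve-fit error.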

The target of assay [6] is 5-hydroxytryptamine receptor 1E (Homo sapiens, UniProt P28566). Nature of the assay: Displacement of [3H]-HT from human recombinant 5-HT1E receptor expressed in stable HEK cells after 90 mins by microbeta scintillation counting method. The method in brief: as §1
The target of assay [7] is T3, Alpha-1B adrenergic receptor (Homo sapiens) (UniProt P35368).
T3 sequence (whole entry): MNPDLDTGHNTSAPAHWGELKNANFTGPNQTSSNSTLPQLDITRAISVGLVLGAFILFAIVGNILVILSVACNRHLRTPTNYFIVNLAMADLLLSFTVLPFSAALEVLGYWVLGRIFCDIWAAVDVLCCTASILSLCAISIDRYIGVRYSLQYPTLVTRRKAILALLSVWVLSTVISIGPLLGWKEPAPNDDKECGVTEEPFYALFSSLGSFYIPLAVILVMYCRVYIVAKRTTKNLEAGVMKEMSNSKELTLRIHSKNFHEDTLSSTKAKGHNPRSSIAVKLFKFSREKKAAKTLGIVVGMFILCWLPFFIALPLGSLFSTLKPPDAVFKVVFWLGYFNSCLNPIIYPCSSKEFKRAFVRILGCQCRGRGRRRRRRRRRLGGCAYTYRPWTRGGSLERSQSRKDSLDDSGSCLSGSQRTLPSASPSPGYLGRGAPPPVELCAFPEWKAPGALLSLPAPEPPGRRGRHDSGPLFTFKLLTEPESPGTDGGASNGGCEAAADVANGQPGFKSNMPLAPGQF
Put plainly: Displacement of [3H]-Prazosin from human recombinant adrenergic Alpha1B receptor expressed in HEKT cells at 10 uM after 90 mins by microbeta scintillation counting method relative to control.

The target in assay [8] is T4, 5-hydroxytryptamine receptor 2C (Homo sapiens, UniProt P28335).
T4 sequence (P28335 whole entry): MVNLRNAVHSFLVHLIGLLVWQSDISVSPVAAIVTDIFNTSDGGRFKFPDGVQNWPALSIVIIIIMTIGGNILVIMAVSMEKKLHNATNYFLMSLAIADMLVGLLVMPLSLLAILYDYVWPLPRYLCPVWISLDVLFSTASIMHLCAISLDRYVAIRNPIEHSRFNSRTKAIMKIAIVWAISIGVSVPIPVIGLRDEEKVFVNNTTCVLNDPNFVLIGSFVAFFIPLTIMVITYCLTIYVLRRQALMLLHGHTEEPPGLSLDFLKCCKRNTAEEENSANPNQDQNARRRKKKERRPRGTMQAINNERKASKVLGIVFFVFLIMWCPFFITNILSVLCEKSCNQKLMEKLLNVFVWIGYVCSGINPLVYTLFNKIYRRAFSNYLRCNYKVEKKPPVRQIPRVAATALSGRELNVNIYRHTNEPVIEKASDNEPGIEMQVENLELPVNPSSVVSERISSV
Nature of the assay: Displacement of [3H]-Mesulergine from human recombinant 5-HT2C receptor expressed in HEKT cells after 90 mins by microbeta scintillation counting method. The procedure, abridged:
as §1

The next assay deals with Histamine H3 receptor (Homo sapiens, UniProt Q9Y5N1). Put plainly: Displacement of [3H]-alpha-methylhistamine from human recombinant histamine H3 receptor expressed in Flp-In HEK cells after 90 mins by microbeta scintillation counting method. The procedure, abridged: as §2

What is called inhibition is the change of the read-out against control, counted positive when it falls.

Chain of 5-hydroxytryptamine receptor 2B (P41595 whole entry): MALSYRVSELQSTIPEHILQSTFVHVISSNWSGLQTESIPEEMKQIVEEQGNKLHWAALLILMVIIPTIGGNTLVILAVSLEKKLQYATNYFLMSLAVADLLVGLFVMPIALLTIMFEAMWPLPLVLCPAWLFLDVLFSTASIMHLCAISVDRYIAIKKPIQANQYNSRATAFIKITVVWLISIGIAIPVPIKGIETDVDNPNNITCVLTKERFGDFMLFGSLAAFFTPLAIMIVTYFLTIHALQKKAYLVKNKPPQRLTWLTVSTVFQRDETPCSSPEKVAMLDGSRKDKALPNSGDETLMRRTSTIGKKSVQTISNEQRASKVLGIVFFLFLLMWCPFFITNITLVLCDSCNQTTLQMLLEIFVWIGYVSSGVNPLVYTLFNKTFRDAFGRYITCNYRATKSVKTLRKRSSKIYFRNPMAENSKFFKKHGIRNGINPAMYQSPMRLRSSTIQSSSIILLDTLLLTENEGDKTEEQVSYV
Chain of Sodium-dependent dopamine transporter (Q01959 whole entry): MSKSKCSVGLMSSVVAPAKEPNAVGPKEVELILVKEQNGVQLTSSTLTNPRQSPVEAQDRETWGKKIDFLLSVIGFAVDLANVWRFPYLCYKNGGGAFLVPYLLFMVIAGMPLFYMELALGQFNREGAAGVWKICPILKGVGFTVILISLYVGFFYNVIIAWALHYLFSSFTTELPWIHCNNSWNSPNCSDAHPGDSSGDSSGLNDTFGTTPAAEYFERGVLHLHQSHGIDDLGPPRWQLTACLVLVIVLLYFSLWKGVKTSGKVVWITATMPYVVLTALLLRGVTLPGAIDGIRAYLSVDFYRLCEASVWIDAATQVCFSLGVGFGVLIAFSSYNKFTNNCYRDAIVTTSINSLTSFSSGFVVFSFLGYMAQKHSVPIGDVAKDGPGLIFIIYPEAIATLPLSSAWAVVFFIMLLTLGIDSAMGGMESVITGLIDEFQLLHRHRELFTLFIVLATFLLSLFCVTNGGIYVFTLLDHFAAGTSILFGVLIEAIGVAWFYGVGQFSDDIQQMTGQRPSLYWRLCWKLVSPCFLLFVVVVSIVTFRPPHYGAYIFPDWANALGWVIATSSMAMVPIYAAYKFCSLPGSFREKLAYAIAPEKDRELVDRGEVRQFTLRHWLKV
Chain of 5-hydroxytryptamine receptor 1E (P28566 whole entry): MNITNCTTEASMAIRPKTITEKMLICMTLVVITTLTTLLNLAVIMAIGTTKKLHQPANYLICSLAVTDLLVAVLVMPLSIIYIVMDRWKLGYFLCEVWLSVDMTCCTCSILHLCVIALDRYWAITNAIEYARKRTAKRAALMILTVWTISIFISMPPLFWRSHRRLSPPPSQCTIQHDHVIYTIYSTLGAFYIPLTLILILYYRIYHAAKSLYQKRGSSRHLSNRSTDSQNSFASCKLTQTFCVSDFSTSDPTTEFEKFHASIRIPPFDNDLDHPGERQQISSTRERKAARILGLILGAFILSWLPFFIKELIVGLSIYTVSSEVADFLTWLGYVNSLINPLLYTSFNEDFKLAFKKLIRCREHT
Chain of Sigma intracellular receptor 2 (Q5BJF2 whole entry): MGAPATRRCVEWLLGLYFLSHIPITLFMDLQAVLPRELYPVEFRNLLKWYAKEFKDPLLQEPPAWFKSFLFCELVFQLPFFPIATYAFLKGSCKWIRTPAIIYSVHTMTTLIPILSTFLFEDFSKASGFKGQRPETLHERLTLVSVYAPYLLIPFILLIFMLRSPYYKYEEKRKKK
Chain of Histamine H3 receptor (Q9Y5N1 whole entry): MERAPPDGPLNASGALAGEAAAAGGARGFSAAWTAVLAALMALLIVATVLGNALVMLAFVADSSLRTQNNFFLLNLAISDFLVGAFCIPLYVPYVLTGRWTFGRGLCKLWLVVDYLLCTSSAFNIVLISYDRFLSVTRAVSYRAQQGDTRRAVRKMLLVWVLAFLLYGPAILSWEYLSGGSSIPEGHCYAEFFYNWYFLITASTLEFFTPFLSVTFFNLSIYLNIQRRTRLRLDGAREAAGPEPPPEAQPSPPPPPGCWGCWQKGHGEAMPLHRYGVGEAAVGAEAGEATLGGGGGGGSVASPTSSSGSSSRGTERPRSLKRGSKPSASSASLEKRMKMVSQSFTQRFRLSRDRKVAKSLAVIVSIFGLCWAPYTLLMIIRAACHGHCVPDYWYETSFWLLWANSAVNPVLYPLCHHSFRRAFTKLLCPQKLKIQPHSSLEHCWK

With `COc1cc(OC)c2c(c1)OC[C@@]1(C)NCC[C@@H]21` (racemic), the inhibition in [1], in assay [3], in [4] and in assay [7] was less than 50% in each case. For the same compound, the Ki is 0.251 µM in assay [2], greater than 10 µM in assay [5], greater than 10 µM in assay [6] and 1.58 µM in [8].
Regarding `C[C@@]12CN(c3ccccc3)c3ccccc3[C@@H]1CCN2` (racemic), the Ki in [5], in assay [6] and in assay [8] was greater than 10 µM in each case.
For `CC[C@H]1c2cc(OC)ccc2CC[C@@]1(C)N` (racemic), the inhibition in assay [1], in assay [3], in assay [4] and in assay [7] was less than 50% each time. Moreover, the Ki in assay [2] is 0.145 µM; in assay [5], 5.01 µM; in [6], greater than 10 µM; on Histamine H3 receptor, greater than 10 µM; in [8], 2.51 µM.
`CC[C@H]1c2cc(C)ccc2OC[C@@]1(C)N` (racemic): the inhibition in assay [1], in assay [3], in assay [4] and in assay [7] was less than 50% each time. In addition, the Ki was 0.178 µM in [2]; greater than 10 µM in [5]; greater than 10 µM in [6]; greater than 10 µM on Histamine H3 receptor; 2.51 µM in [8].
Turning to `CC[C@H]1c2ccccc2N(c2ccccc2)C[C@@]1(C)N` (racemic), the Ki is 0.794 µM in assay [2]; 3.16 µM in assay [5]; greater than 10 µM in assay [6]; 3.98 µM at Histamine H3 receptor; 3.98 µM in assay [8].
